In ChEMBL document CHEMBL3085692, “Violapyrones A-G, α-pyrone derivatives from Streptomyces violascens isolated from Hylobates hoolock feces” (J Nat Prod, 2013):
Values after ≈ are worked out from the molar mass of the structure shown. Active and inactive are the calls of the source. No cut-off for these calls is given here.

Key:
[1] = tested on: Staphylococcus aureus; assay: Antimicrobial activity against Staphylococcus aureus ATCC 25923 by micro broth dilution method; assay type: functional
In short: (§1)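 Bacterial panel run against B. subtilis ATCC 6633 and S. aureus ATCC 25923. Read-out is minimal inhibitory concentration (MIC), reported as the mean of three independent experiments. Ciprofloxacin served as the reference antibacterial.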

[2] = tested on: Bacillus subtilis; assay: Antimicrobial activity against Bacillus subtilis ATCC 6633 by micro broth dilution method; assay type: functional; in short: as §1
[3] = tested on: HeLa; assay: Cytotoxicity against human HeLa cells by MTT assay; assay type: functional, cell-based
In short: (§2)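 MTT read-out measured on a microplate reader, with IC50 derived for each of the five lines (BGC-823, HepG2, H460, HeLa, HCT-116). Adriamycin was the positive control.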

[4] = tested on: HCT-116; assay: Cytotoxicity against human HCT116 cells by MTT assay; assay type: functional, cell-based; in short: as §2
[5] = tested on: Candida albicans; assay: Antimicrobial activity against Candida albicans ATCC 10231 by micro broth dilution method; assay type: functional
In short: (§3)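 Endpoint is the minimal inhibitory concentration (MIC), reported as the mean of three independent experiments. Reference drugs were ciprofloxacin for the bacteria and amphotericin B for the fungi. E. coli ATCC 25922 and P. aeruginosa ATCC 27853 were tested in a panel with B. subtilis ATCC 6633 and S. aureus ATCC 25923.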

[6] = tested on: HepG2; assay: Cytotoxicity against human HepG2 cells by MTT assay; assay type: functional, cell-based
[7] = Cytotoxicity against human H460 cells by MTT assay; assay type: functional, cell-based; conditions: NCI-H460; in short: as §2
[8] = Cytotoxicity against human BGC823 cells by MTT assay; assay type: functional, cell-based; conditions: BGC-823; in short: as §2
[9] = tested on: Aspergillus niger; assay: Antimicrobial activity against Aspergillus niger ATCC 1015 by micro broth dilution method; assay type: functional
In short: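 Antifungal MIC against A. niger, reported as the mean of three independent experiments. Amphotericin B served as the reference antifungal.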

[10] = tested on: Escherichia coli; assay: Antimicrobial activity against Escherichia coli ATCC 25922 by micro broth dilution method; assay type: functional, organism-based; in short: as §3
[11] = tested on: Pseudomonas aeruginosa; assay: Antimicrobial activity against Pseudomonas aeruginosa ATCC 27853 by micro broth dilution method; assay type: functional, organism-based; in short: as §3

With `O=C(O)c1cn(C2CC2)c2cc(N3CCNCC3)c(F)cc2c1=O` [CIPROFLOXACIN] the MIC [1] was 0.5 µg/mL (≈ 1.51 µM) and the MIC [2] was 0.12 µg/mL (≈ 0.362 µM).

For `CCC(C)CCCCc1cc(O)c(C)c(=O)o1` (centres undefined), the IC50 [3] was over 200 µM, the IC50 [4] was over 200 µM and the Activity [5] was “inactive”. For the same compound, the IC50 [6] was over 200 µM, the IC50 [7] was over 200 µM and the IC50 [8] was over 200 µM. The MIC [1] was 16 µg/mL (≈ 67.1 µM), the Activity [9] was “inactive” and the Activity [10] was “inactive”. For the same compound, the MIC [2] was 16 µg/mL (≈ 67.1 µM) and the Activity [11] was “inactive”.

With `Cc1c(O)cc(CCCCC(C)C)oc1=O` the IC50 [3] was over 200 µM, the IC50 [4] was over 200 µM and the Activity [5] was “inactive”. The IC50 [6] was over 200 µM, the IC50 [7] was over 200 µM and the IC50 [8] was over 200 µM. For the same compound, the MIC [1] was 4 µg/mL (≈ 17.8 µM), the Activity [9] was “inactive” and the Activity [10] was “inactive”. The MIC [2] was 4 µg/mL (≈ 17.8 µM) and the Activity [11] was “inactive”.

In the case of `Cc1c(O)cc(CCCCC(C)[C@H](C)O)oc1=O` (some centres undefined), the IC50 [3] is reported as over 200 µM, the IC50 [4] is reported as over 200 µM and the Activity [5] is reported as “inactive”. It also gave an IC50 [6] of over 200 µM, an IC50 [7] of over 200 µM and an IC50 [8] of over 200 µM. For the same compound, the MIC [1] was 128 µg/mL (≈ 503 µM), the Activity [9] was “inactive” and the Activity [10] was “inactive”. For the same compound, the MIC [2] was 128 µg/mL (≈ 503 µM) and the Activity [11] was “inactive”.

With `Cc1c(O)cc(CCCCC(C)(C)O)oc1=O` the IC50 [3] was over 200 µM, the IC50 [4] was over 200 µM and the Activity [5] was “inactive”. It also gave an IC50 [6] of over 200 µM, an IC50 [7] of over 200 µM and an IC50 [8] of over 200 µM. The Activity [1] was “inactive”, the Activity [9] was “inactive” and the Activity [10] was “inactive”. For the same compound, the Activity [2] was “inactive” and the Activity [11] was “inactive”.

For `COc1cc(CCCCC(C)(C)O)oc(=O)c1C`, the IC50 [3] was over 200 µM, the IC50 [4] was over 200 µM and the Activity [5] was “inactive”. It also gave an IC50 [6] of over 200 µM, an IC50 [7] of over 200 µM and an IC50 [8] of over 200 µM. For the same compound, the MIC [1] was 128 µg/mL (≈ 503 µM), the Activity [9] was “inactive” and the Activity [10] was “inactive”. The Activity [2] was “inactive” and the Activity [11] was “inactive”.

Work on `C[C@@H]1[C@H](O)[C@@H](C)/C=C/C=C/C=C/C=C/C=C/C=C/C=C/[C@H](O[C@@H]2O[C@H](C)[C@@H](O)[C@H](N)[C@@H]2O)C[C@@H]2O[C@](O)(C[C@@H](O)C[C@@H](O)[C@H](O)CC[C@@H](O)C[C@@H](O)CC(=O)O[C@H]1C)C[C@H](O)[C@H]2C(=O)O` [AMPHOTERICIN B] yielded an MIC [9] of 1 µg/mL (≈ 1.08 µM).

In the case of `Cc1c(O)cc(CCCC(C)C)oc1=O`, the IC50 [3] is reported as over 200 µM, the IC50 [4] is reported as over 200 µM and the Activity [5] is reported as “inactive”. It also gave an IC50 [6] of over 200 µM, an IC50 [7] of over 200 µM and an IC50 [8] of over 200 µM. For the same compound, the MIC [1] was 8 µg/mL (≈ 38 µM), the Activity [9] was “inactive” and the Activity [10] was “inactive”. The MIC [2] was 32 µg/mL (≈ 152 µM) and the Activity [11] was “inactive”.

Compound `COc1cccc2c1C(=O)c1c(O)c3c(c(O)c1C2=O)C[C@@](O)(C(=O)CO)C[C@@H]3O[C@H]1C[C@H](N)[C@H](O)[C@H](C)O1` [DOXORUBICIN] has an IC50 [3] of 0.97 µM, an IC50 [4] of 1.38 µM and an IC50 [7] of 0.98 µM. It also gave an IC50 [8] of 1.48 µM.

With `CC(=O)C(C)CCCCc1cc(O)c(C)c(=O)o1` (centres undefined) the IC50 [3] was over 200 µM, the IC50 [4] was over 200 µM and the Activity [5] was “inactive”. It also gave an IC50 [6] of over 200 µM, an IC50 [7] of over 200 µM and an IC50 [8] of over 200 µM. The MIC [1] was 128 µg/mL (≈ 507 µM), the Activity [9] was “inactive” and the Activity [10] was “inactive”. For the same compound, the Activity [2] was “inactive” and the Activity [11] was “inactive”.
